Columns and labels:
[1] = target: T1, Catechol O-methyltransferase (Homo sapiens, UniProt P21964); experiment: Inhibition of c-terminal hexa-His tagged human MB-COMT (unknown origin)
T1 sequence (P21964 whole entry): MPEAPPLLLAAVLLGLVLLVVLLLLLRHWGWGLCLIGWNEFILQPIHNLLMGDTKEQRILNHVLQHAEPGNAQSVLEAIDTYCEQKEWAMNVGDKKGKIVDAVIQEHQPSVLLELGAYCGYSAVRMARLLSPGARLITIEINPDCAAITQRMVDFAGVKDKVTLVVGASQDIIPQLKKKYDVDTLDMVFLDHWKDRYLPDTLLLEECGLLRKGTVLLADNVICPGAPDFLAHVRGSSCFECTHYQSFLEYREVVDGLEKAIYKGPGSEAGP

[2] = target: T1, Catechol O-methyltransferase; experiment: Inhibition of c-terminal hexa-His tagged human S-COMT expressed in HEK293-6E cell membrane homogenate using 7,8-dihydroxy-4-methylcoumarin as substrate after 1 hr in presence of SAM by MTase glo methyltransferase assay
Outline: (§1)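 His6-tagged S-COMT (human or rat), expressed in 293-6E cells and purified by Ni-NTA and size exclusion, 1 ng per well. 20 µM SAM and 10 µM 7,8-dihydroxy-4-methylcoumarin in pH 6.9 Tris/MgCl2/DTT buffer, 1.5% DMSO. 1 h at 37 °C, then MTase-Glo luminescence read against a SAH standard curve. […] 4-parameter IC50; triplicate wells, three runs.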

[3] = Drug uptake in brain of C57BL/6J mouse at 10 mg/kg, ip measured at 1 hr post dose; format: ADME, organism-based; settings: for concentration at 1 h: C57BL/6J, brain, read-out: Drug uptake; for Drug uptake: in vivo, 1 h, BLD = below limit of detection
Outline: (§2)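 Male C57BL/6J mice (8 weeks), single ip injection of 10 mg/kg suspended in 0.1% Tween80/0.1% antifoam/1% methylcellulose at 10 mL/kg. Two mice per timepoint; at 1 h, plasma separated at 4 °C and brain homogenized in 4 volumes PBS pH 7.4. Total brain and plasma levels measured.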

[4] = target: T1, Catechol O-methyltransferase; experiment: Inhibition of c-terminal hexa-His tagged human MB-COMT expressed in HEK293 cell membrane homogenate using norepinephrine as substrate after 1 hr in presence of SAM by MTase glo methyltransferase assay
Outline: (§3)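 Membrane homogenate of HEK293 cells expressing C-terminal His6 MB-COMT (human about 7 ng, rat about 4 ng per well, protein by Bradford […]). 20 µM SAM and 7 µM norepinephrine in 50 mM Tris, 5–10 mM MgCl2, 2.5 mM DTT, pH 6.9, final DMSO 1.5%. 1 h at 37 °C, then MTase-Glo luminescence. […] 4-parameter IC50 fit; triplicate points, three experiments.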

[5] = Clearance in rat hepatocytes assessed as per million cells; format: ADME, cell-based, Hepatocyte; settings: read-out: CLH
[6] = Plasma concentration C57BL/6J mouse at 10 mg/kg, ip measured at 1 hr post dose; format: ADME, organism-based; outline: as §2
Rattus norvegicus [7] = experiment: Oral bioavailability in rat at 3/10 mg/kg; format: ADME, organism-based; settings: in vivo
Outline: (§4)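 Rat pharmacokinetics after a 1 mpk iv dose (n=3) and a 3 or 10 mpk oral dose (n=3).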

Rattus norvegicus [8] = experiment: Volume of distribution at steady state in rat at 1 mg/kg, iv or 3/10 mg/kg, po; format: ADME, organism-based; settings: in vivo; outline: as §4
[9] = Fraction unbound in rat plasma by equilibrium dialysis; format: ADME, cell-free
Outline: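 Percent free drug in mouse or rat plasma, measured by equilibrium dialysis.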

[10] = Efflux ratio of permeability in MDCK cells; format: ADME, cell-based, Canis lupus familiaris; settings: dog
Outline: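 Efflux ratio taken as […] transport across P-glycoprotein-expressing MDCK cells.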

[11] = Half life in rat at 1 mg/kg, iv or 3/10 mg/kg, po; format: ADME, organism-based; settings: in vivo; outline: as §4
[12] = Apparent permeability of the compound in MDCK cells; format: ADME, cell-based, Canis lupus familiaris; settings: dog
Rattus norvegicus [13] = experiment: In vivo inhibition of COMT in Sprague-Dawley rat assessed as DOPAC levels in CSF at 10 mg/kg, po measured at 4 hrs post dose by LC-MS analysis relative to control; format: functional
Outline: (§5)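 Male Sprague Dawley rats (176–200 g on arrival) dosed orally at 10 mg/kg in Tween80/antifoam/methylcellulose suspension, 10 mL/kg, vehicle group as control (n=5–10). At 4 h under isoflurane, CSF drawn from cisterna magna. HVA and DOPAC quantified by LC-MS against standards in 0.01 M perchloric acid/aCSF with d5 internal standards. Reported as % of vehicle.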

[14] = Unbound plasma concentration in Sprague-Dawley rat 10 mg/kg, po after 4 hrs by ES-UPLC analysis; format: ADME, organism-based; settings: in vivo
Outline: (§6)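 Sprague Dawley rats given 10 mg/kg po; CSF, plasma and brain collected at 4 h. Drug measured in CSF; free plasma and brain levels computed from total levels using plasma protein and brain tissue binding fractions. Free CSF derived from CSF binding by equilibrium dialysis with pooled rat CSF. Ratios taken from these values.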

[15] = Unbound drug level in brain of Sprague-Dawley rat at 10 mg/kg, po after 4 hrs by ES-UPLC analysis; format: ADME, organism-based; settings: in vivo; outline: as §6
[16] = Ratio of drug level in CSF of Sprague-Dawley rat to unbound plasma concentration in Sprague-Dawley rat at 10 mg/kg, po after 4 hrs by ES-UPLC analysis; format: ADME, organism-based; settings: in vivo; outline: as §6
[17] = Ratio of drug level in CSF of Sprague-Dawley rat to unbound brain concentration in Sprague-Dawley rat at 10 mg/kg, po after 4 hrs by ES-UPLC analysis; format: ADME, organism-based; settings: in vivo; outline: as §6
[18] = target: T2, Catechol O-methyltransferase (Rattus norvegicus, UniProt P22734); experiment: Inhibition of c-terminal hexa-His tagged rat S-COMT expressed in HEK293-6E cell membrane homogenate using 7,8-dihydroxy-4-methylcoumarin as substrate after 1 hr in presence of SAM by MTase glo methyltransferase assay; outline: as §1
T2 sequence (P22734 whole entry): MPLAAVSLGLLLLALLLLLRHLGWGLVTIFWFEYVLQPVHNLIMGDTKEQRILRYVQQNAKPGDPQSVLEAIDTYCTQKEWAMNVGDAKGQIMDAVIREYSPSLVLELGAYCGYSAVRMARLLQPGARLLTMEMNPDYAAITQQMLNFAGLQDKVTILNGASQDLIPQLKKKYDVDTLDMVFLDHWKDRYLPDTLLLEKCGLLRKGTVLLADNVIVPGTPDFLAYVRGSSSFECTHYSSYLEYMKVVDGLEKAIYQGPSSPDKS

[19] = Protein binding in CSF of Sprague-Dawley rat at 2 uM by equilibrium dialysis; format: ADME, tissue-based, Cerebrospinal fluid; settings: read-out: PB (converted)
Outline: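 Binding in pooled rat CSF measured by equilibrium dialysis at 2 µM test concentration.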

Rattus norvegicus [20] = experiment: In vivo inhibition of COMT in Sprague-Dawley rat assessed as HVA levels in CSF at 10 mg/kg, po measured at 4 hrs post dose by LC-MS analysis relative to control; format: functional; design: scale not given: the % may be the effect or the level left; outline: as §5
[21] = Ratio of unbound drug level in CSF of Sprague-Dawley rat to unbound plasma concentration in Sprague-Dawley rat at 10 mg/kg, po after 4 hrs by ES-UPLC analysis; format: ADME, organism-based; settings: CSF and plasma; outline: as §6
[22] = target: T2, Catechol O-methyltransferase; experiment: Inhibition of c-terminal hexa-His tagged rat MB-COMT expressed in HEK293 cell membrane homogenate using norepinephrine as substrate after 1 hr in presence of SAM by MTase glo methyltransferase assay; outline: as §3
[23] = Drug level in CSF of Sprague-Dawley rat at 10 mg/kg, po after 4 hrs by ES-UPLC analysis; format: ADME, organism-based, Cerebrospinal fluid; settings: read-out: Drug uptake; outline: as §6

Compound	IC50 [2] [µM]	concentration at 1 h [3] [ng/g]	IC50 [4] [µM]	hepatocyte CLint [5] [µL/min/1e6 cells]	concentration at 1 h [6] [ng/mL]	F (Rattus norvegicus [7]) [%]	Vdss (Rattus norvegicus [8]) [L/kg]	half-life [11] [h]	further results
O=S(=O)(O)c1ccc(O)c2ncccc12									IC50 [1]: 6.31 µM
O=S(=O)(c1ccc(O)c2ncccc12)N1CCCC1	2	10.5	0.00794	177	68				
COc1ccc(S(=O)(=O)N2CCCC2)c2cccnc12			> 10						
CCS(=O)(=O)c1ccc(O)c2ncccc12	1.58	11	0.0501	39	250				
O=S(=O)(c1cc(Cl)c(O)c2ncccc12)N1CCCC1	3.16	1150	0.01	14	16200	33	0.8	8.6	Fu [9]: 0.5; efflux ratio [10]: 0.4
O=S(=O)(c1cc(F)c(O)c2ncccc12)C1CCCC1	2.51	1910	0.002	19	6160	32	0.41	7.7	Fu [9]: 0.2; CSF DOPAC level (% of vehicle) (Rattus norvegicus [13]): 218%; Cp(f) [14]: 19 nM; Drug uptake(free) [15]: 12.8 nM; Ratio [16]: 16.5; Ratio [17]: 25; efflux ratio [10]: 0.5; IC50 [18]: 7.94 µM; fraction unbound at 2 µM [19]: 0.43; Activity (Rattus norvegicus [20]): 66%; Kp uu at 4 h [21]: 7.3; IC50 [22]: < 0.001 µM; concentration at 4 h [23]: 321 nM
O=S(=O)(c1ccc(O)c2ncccc12)C1CCCC1	0.501		0.00631		173	24	1.8	0.18	Fu [9]: 0.5; Drug uptake [3]: Bld
O=S(=O)(c1ccc(O)c2ncccc12)N1CCC(c2ccc(F)cc2)C1 (stereo not given)			0.00316	255					
Cc1ccc(S(=O)(=O)c2cc(O)c3ncccc3c2)cc1									IC50 [1]: 1.58 µM
O=C(c1ccc(O)c2ncccc12)N1CCCC1			> 10						
Cc1cc(S(=O)(=O)N2CCCC2)c2cccnc2c1O	3.16	55	0.02	103	576				
O=S(=O)(c1cc(Cl)c(O)c2ncccc12)C1CCCC1	7.94	2790	0.02	18	14700	37	0.3	11	Fu [9]: 0.5; CSF DOPAC level (% of vehicle) (Rattus norvegicus [13]): 213%; Cp(f) [14]: 32 nM; Drug uptake(free) [15]: 5.6 nM; Ratio [16]: 11; Ratio [17]: 64; IC50 [18]: > 10 µM; Activity (Rattus norvegicus [20]): 97%; IC50 [22]: < 0.001 µM; concentration at 4 h [23]: 358 nM
O=S(=O)(c1cc(C(F)(F)F)c(O)c2ncccc12)C1CCCC1	> 10		> 10						
O=S(=O)(c1ccc(C(F)(F)F)cc1)c1cc(F)c(O)c2ncccc12	6.31	1090	0.0794	12	2540	66	3.8	3.5	Fu [9]: 0.6; efflux ratio [10]: 1.1
Oc1cccc2cccnc12 [OXYQUINOLINE]			1.58						IC50 [1]: 3.16 µM

The next lines start with results.

IC50 [2] [µM]	concentration at 1 h [3] [ng/g]	IC50 [4] [µM]	hepatocyte CLint [5] [µL/min/1e6 cells]	concentration at 1 h [6] [ng/mL]	F (Rattus norvegicus [7]) [%]	Vdss (Rattus norvegicus [8]) [L/kg]	half-life [11] [h]	Compound	further results
		3.98						Cc1ccc(C(=O)c2ccc(O)c3ncccc23)cc1	
> 10	1690	0.316	78	9780	45	0.67	0.31	Cc1ccc(S(=O)(=O)c2cc(Cl)c(O)c3ncccc23)cc1	Papp [12]: > 10 ×10⁻⁶ cm/s; efflux ratio [10]: 2.2
> 10		> 10						Cc1ccc(S(=O)(=O)c2cc(C(F)(F)F)c(O)c3ncccc23)cc1	
1.26		0.0631	46	3540				O=S(=O)(c1ccc(C(F)(F)F)cc1)c1ccc(O)c2ncccc12	Drug uptake [3]: Bld
1.58	527	0.00398	15	5720	100	3.5	4.5	O=S(=O)(c1ccc(F)cc1)c1cc(F)c(O)c2ncccc12	CSF DOPAC level (% of vehicle) (Rattus norvegicus [13]): 173%; Cp(f) [14]: 48 nM; Drug uptake(free) [15]: 7.7 nM; Ratio [16]: 2.6; Ratio [17]: 16; Papp [12]: > 10 ×10⁻⁶ cm/s; efflux ratio [10]: 0.7; IC50 [18]: > 10 µM; fraction unbound at 2 µM [19]: 0.47; Activity (Rattus norvegicus [20]): 86%; Kp uu at 4 h [21]: 1.2; IC50 [22]: < 0.001 µM; concentration at 4 h [23]: 127 nM
> 10		1.26						Cc1ccc(S(=O)(=O)c2cc(Br)c(O)c3ncccc23)cc1	
0.501		0.02						Cc1ccc(S(=O)(=O)c2ccc(O)c3ncccc23)cc1	IC50 [1]: 0.02 µM
> 10	5660	0.2	4	16600	23	0.23	8.9	O=S(=O)(c1ccc(F)cc1)c1cc(Cl)c(O)c2ncccc12	Fu [9]: 0.5; efflux ratio [10]: 0.8
		0.251						Cc1ccc(-c2ccc(O)c3ncccc23)cc1	
0.501	518	0.00631	36	1740	34	1.2	0.26	Cc1ccc(S(=O)(=O)c2cc(F)c(O)c3ncccc23)cc1	

Source: ChEMBL document CHEMBL4152376, “Optimization of 8-Hydroxyquinolines as Inhibitors of Catechol O-Methyltransferase” (J Med Chem, 2018)
